The first series can be described thus: In vivo inhibition of Gli1 mRNA expression in mouse bearing human PAN-04 cells assessed as expression level at 25 mg/kg, po bid after 24 hrs by qPCR analysis relative to control. It counts as functional.
Conditions: not given
An outline of the steps: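 Nude mice bearing human primary pancreatic tumor PAN-04 given compound orally twice daily at 25 mg/kg; tumors excised 24 h after first dose, stored in RNAlater; mouse stromal Gli1 mRNA quantified with mouse Gli1 and mouse GAPDH probe sets; expressed relative to controls.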
A general note: In qPCR the cycle at which signal appears reflects the starting amount.
Turning to `CCc1nc2c(nc1NC(=O)c1ccccc1)c(OCC(F)(F)F)c(C(=O)NC1CCN(C(=O)CO)CC1)n2C`, the “Gli1 mRNA expression relative to control” value is 57%.

`CCc1cc2c(nc1NC(=O)c1ccccc1)c(OCC(F)(F)F)c(C(=O)NC1CCN(C(=O)CO)CC1)n2C`: the “Gli1 mRNA expression relative to control” value came to 87%.

For `CCc1cc2c(cc1NC(=O)c1ccccc1)c(OCC(F)(F)F)c(C(=O)NC1CCN(C(=O)CO)CC1)n2C`, the “Gli1 mRNA expression relative to control” value is listed as 50%.

Consider `CCc1nc2c(cc1NC(=O)c1ccccc1)c(OCC(F)(F)F)c(C(=O)NC1CCN(C(=O)CO)CC1)n2C`, for which the “Gli1 mRNA expression relative to control” value came to 24%.

On to `CCc1cc2c(c(OCC(F)(F)F)c(C(=O)NC3CCN(C(=O)CO)CC3)n2C)c(=O)n1CC(=O)c1ccccc1` [TAK-441], for which the “Gli1 mRNA expression relative to control” value is reported as 4%.

The next series is described as follows: Inhibition of hedgehog signaling pathway in mouse NIH/3T3 cells after 48 hrs by Gli-luciferase reporter gene assay. It counts as cell-based. As to conditions: NIH3T3, 48 h. An outline of the steps:
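NIH3T3 cells stably carrying Gli-luciferase reporter, kept in DMEM/10% FBS with 500 µg/mL G418, seeded at 7.5 × 10³ cells/well on collagen-coated plates overnight at 37 °C, 5% CO2; then recombinant mouse Shh-N plus compound (final 0.03–1000 nM, 5.8% FBS), n = 4 wells, 48 h; luciferase read with Bright-Glo; 0.1% DMSO ± 1 µg/mL Shh-N as controls; IC50 mean of four.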
In general terms: A reporter such as luciferase makes a cellular process visible.
Turning to `CCc1nc2c(nc1NC(=O)c1ccccc1)c(OCC(F)(F)F)c(C(=O)NC1CCN(C(=O)CO)CC1)n2C`, the IC50 stood at 3.1 nM.

As for `CCc1cc2c(nc1NC(=O)c1ccccc1)c(OCC(F)(F)F)c(C(=O)NC1CCN(C(=O)CO)CC1)n2C`, the IC50 was 3.9 nM.

`CCc1cc2c(cc1NC(=O)c1ccccc1)c(OCC(F)(F)F)c(C(=O)NC1CCN(C(=O)CO)CC1)n2C` came in with a 50% inhibitory concentration (IC50) of 2.6 nM.

`CCc1nc2c(cc1NC(=O)c1ccccc1)c(OCC(F)(F)F)c(C(=O)NC1CCN(C(=O)CO)CC1)n2C`: half-maximal inhibition (IC50) required 3.6 nM.

In turn, `CCc1nc2c(cc1CC(=O)c1ccccc1)c(OCC(F)(F)F)c(C(=O)NC1CCN(C(=O)CO)CC1)n2C` registered an IC50 of 46 nM.

In the case of `CCc1nc2c(c(OCC(F)(F)F)c(C(=O)NC3CCN(C(=O)CO)CC3)n2C)c(=O)n1CC(=O)c1ccccc1`, inhibition was half-maximal at 6.2 nM (IC50).

On to `CCc1cc2c(c(OCC(F)(F)F)c(C(=O)NC3CCN(C(=O)CO)CC3)n2C)c(=O)n1CC(=O)c1ccccc1` [TAK-441], for which the IC50 was determined as 4.4 nM.

The nature of another series: AUC (0 to 8 hrs) in non-fasted mouse at 10 mg/kg, po cassette dosing by LC/MS/MS analysis. In kind it is ADME, organism-based. Also noted: dose 10 mg/kg, time < 8 hr, route oral. As to conditions: in vivo. A digest of the protocol: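 Single 10 mg/kg oral cassette dose to nonfasted mice; blood sampled, plasma separated by centrifugation, deproteinized with MeCN containing internal standard, supernatant diluted in 10 mmol/L HCOONH4/0.2% formic acid–MeCN with 0.2% formic acid (9:1), recentrifuged, concentrations quantified by LC/MS/MS; AUC from 0 to 8 h.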
As for `CCc1nc2c(nc1NC(=O)c1ccccc1)c(OCC(F)(F)F)c(C(=O)NC1CCN(C(=O)CO)CC1)n2C`, the area under the curve AUC(0-t) at 8 h came out at 925 ng·h/mL.

For `CCc1cc2c(nc1NC(=O)c1ccccc1)c(OCC(F)(F)F)c(C(=O)NC1CCN(C(=O)CO)CC1)n2C`, the AUC(0-t) at 8 h came to 984 ng·h/mL.

In turn, `CCc1cc2c(cc1NC(=O)c1ccccc1)c(OCC(F)(F)F)c(C(=O)NC1CCN(C(=O)CO)CC1)n2C` registered an AUC(0-t) at 8 h of 1270 ng·h/mL.

Molecule `CCc1nc2c(cc1NC(=O)c1ccccc1)c(OCC(F)(F)F)c(C(=O)NC1CCN(C(=O)CO)CC1)n2C` displayed an AUC(0-t) at 8 h of 10800 ng·h/mL.

Regarding `CCc1cc2c(c(OCC(F)(F)F)c(C(=O)NC3CCN(C(=O)CO)CC3)n2C)c(=O)n1CC(=O)c1ccccc1` [TAK-441], the area under the curve AUC(0-t) at 8 h stood at 28300 ng·h/mL.

One may read the IC50 as the midpoint of a concentration-inhibition curve. Higher therefore signals weaker potency in that assay. The term AUC(0-t) denotes the area under the concentration-time curve up to a stated or last time point. A high value points to more exposure.
